From PubChem
CSC inhib = cancer stem cell inhibition; inhibition, % at 7.5 µM; hit rate 1.1% among 300,000; cancer stem cell-like cells viability, luminescence; in the data active = inhibition above about 75%; tested in HMLE shEcad cells
UPR CHOP act = activators of apoptotic arm of unfolded protein response (CHOP) | hit rate 0.34% among 330,000 | CHO-CHOP luciferase reporter, UPR activation, luminescence; percent of tunicamycin response over DMSO baseline | activation, % at 10 µM;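 active = at 10 µM dose, activation of 40% or more, normalized to positive control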
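Assay system: CHO-CHOP cells, stable luciferase reporter of PERK-eIF2a-CHOP signalling / Buffer or medium: F12 plus 10% serum / Compound dosing: one dose, 10 µM in 0.5% DMSO / Times: 6 h compound treatment, 37 °C / Technique: luciferase luminescence / Read-out: % reporter activation, DMSO baseline versus tunicamycin full activation / Benchmarks: tunicamycin and DMSO controls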
Beta apoptosis = blocks beta cell apoptosis | INS-1E cytokine-induced death, ATP luminescence, 48 h; percent of positive-control rescue, neutral wells zero | protection from apoptosis, % (test concentration not listed) | hit rate 0.8% among 300,000;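 active = Every replicate reaches about 75%, or at least half do and their mean reaches it too, limit read from the data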;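 note: higher means more ATP so stronger rescue from cytokine killing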
SKKanGAS inh = SKKanGAS growth inhibition | inhibition, % at 7.5 µM | hit rate 1.3% among 300,000 | S. pyogenes SKKanGAS, kanamycin growth, BacTiter-Glo, 6 h;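 active = mean replicate score, as percent of positive control median, at least 50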;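 note: strain carries kanamycin resistance gene driven by streptokinase promoter and grows in 40 µg/ml kanamycin; loss of luminescence reflects streptokinase promoter inhibition or plain growth inhibition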
UPR XBP1 act = adaptive UPR (XBP1) activation; hit rate 0.33% among 330,000; activation, % at 20 µM; CHO-XBP1 luciferase reporter, IRE1-XBP1 UPR activation, luminescence; percent of tunicamycin response, DMSO as zero; AID 463104;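 active = versus positive control, 20 µM dose yields 30% or more activation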
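Assay system: CHO-XBP1 luciferase reporter cells; Schedule: 6 h treatment, 37 °C; Detection: glow luminescence from Steady-Glo reagent; Benchmarks: high control tunicamycin 10 µg/mL final, low control DMSO vehicle only.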
Mdm2 MdmX PPI = human Mdm2/MdmX binding inhibition. AID 485346. SaOS-2 split-luciferase Mdm2/MdmX complementation, luminescence. O15151+Q00987. inhibition, % at 8 µM. hit rate 3% among 330,000;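 active = inhibition of at least 50% at 8 µM in the primary screen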
CHOP UPR conf = confirmation of apoptotic unfolded protein response (CHOP) activators; activation, % at 10 µM; shares compounds with UPR CHOP act; hit rate 64% among 1,000; CHO-CHOP cells, CHOP-luciferase reporter luminescence; percent of tunicamycin response, DMSO as zero; in the data active = activation above about 33%
UPR XBP1 confirm = confirmation of adaptive unfolded protein response (XBP1) activators. shares compounds with UPR XBP1 act. CHO-XBP1 IRE1-XBP1 luciferase reporter, luminescence. activation, % at 20 µM. hit rate 63% among 1,000. AID 485299;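 active = reporter signal at least 30% of the positive control's activation in two or more of four replicate wells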
Hits are given with their value. An excerpt weighted towards active compounds, which were near 4.8% of everything screened.

How did CN(CCC(=O)c1ccccc1)CCC(=O)c1ccccc1 do in these assays?
CSC inhib: inactive; UPR CHOP act: inactive; Beta apoptosis: inactive; SKKanGAS inh: inactive; UPR XBP1 act: inactive; Mdm2 MdmX PPI: inactive

How did CC(C)[C@H](NC(=O)c1nn(Cc2ccccc2)c(=O)c2ccccc12)C(=O)O do in these assays?
CSC inhib: inactive; UPR CHOP act: inactive; Beta apoptosis: inactive; SKKanGAS inh: inactive; UPR XBP1 act: inactive; Mdm2 MdmX PPI: inactive

Results for CC(C)n1nnnc1SCC(=O)N1N=C(c2cccs2)CC1c1cccs1 (stereo not drawn) ?
CSC inhib: inactive; UPR CHOP act: inactive; Beta apoptosis: inactive; UPR XBP1 act: inactive; Mdm2 MdmX PPI: inactive

Results for COc1ccc(CNC(=O)CN(Cc2ccco2)C(=O)CNS(=O)(=O)c2ccc(F)cc2)cc1 ?
CSC inhib: inactive; UPR CHOP act: inactive; Beta apoptosis: inactive; SKKanGAS inh: inactive; UPR XBP1 act: inactive; Mdm2 MdmX PPI: inactive

Results for Cc1ccc(S(=O)(=O)N2[C@@H](c3ccccc3F)C(C(=O)O)=CC[C@H]2c2cccc(Cl)c2)cc1 ?
CSC inhib: inactive; UPR CHOP act: inactive; Beta apoptosis: inactive; UPR XBP1 act: inactive; Mdm2 MdmX PPI: inactive

Results for Cc1ccc(/C=C2\S/C(=N/S(=O)(=O)c3cccs3)NC2=O)cc1 ?
CSC inhib: inactive; UPR CHOP act: inactive; Beta apoptosis: inactive; SKKanGAS inh: inactive; UPR XBP1 act: inactive; Mdm2 MdmX PPI: inactive

What do the screens show for `Nc1cccc(-c2nc3cc(S(=O)(=O)c4ccc5oc(-c6cccc(N)c6)nc5c4)ccc3o2)c1`?
CSC inhib: inactive; UPR CHOP act: 57; Beta apoptosis: inactive; SKKanGAS inh: inactive; UPR XBP1 act: 50; Mdm2 MdmX PPI: inactive; CHOP UPR conf: 78; UPR XBP1 confirm: 92

How did CN(c1ccccc1)S(=O)(=O)c1cccc(C(=O)NCCc2ccc(O)c(O)c2)c1 do in these assays?
CSC inhib: inactive; UPR CHOP act: 93; Beta apoptosis: inactive; SKKanGAS inh: inactive; UPR XBP1 act: 97; Mdm2 MdmX PPI: inactive; CHOP UPR conf: 82; UPR XBP1 confirm: 64

What do the screens show for `CCOc1cc(/C=C2/C(=N)N3C=CSC3=NC2=O)ccc1OCCCOc1ccccc1C`?
UPR CHOP act: 77.8; SKKanGAS inh: inactive; UPR XBP1 act: 265.1; Mdm2 MdmX PPI: inactive; CHOP UPR conf: 35.5; UPR XBP1 confirm: 134.2

How did COc1cccc(CN2CCN(C(=O)c3ccco3)CC2)c1 do in these assays?
CSC inhib: inactive; UPR CHOP act: inactive; Beta apoptosis: inactive; SKKanGAS inh: inactive; UPR XBP1 act: inactive; Mdm2 MdmX PPI: inactive

What do the screens show for `COc1ccccc1C(=O)NC(=S)NNC(=O)c1sc2ccccc2c1Cl`?
CSC inhib: inactive; UPR CHOP act: 48.3; Beta apoptosis: inactive; SKKanGAS inh: 118.5; UPR XBP1 act: 38.4; Mdm2 MdmX PPI: inactive; CHOP UPR conf: 50.7; UPR XBP1 confirm: 53.5

What do the screens show for `CCC(C(=O)NC1C(=O)N2C(C(=O)O)=C(CSc3nnc(C)s3)CSC12)c1ccccc1` (stereo not drawn)?
CSC inhib: inactive; UPR CHOP act: inactive; Beta apoptosis: inactive; UPR XBP1 act: inactive; Mdm2 MdmX PPI: inactive

What do the screens show for `Cc1ccc(SCC(=O)N/N=C/c2ccco2)cc1`?
CSC inhib: inactive; UPR CHOP act: inactive; Beta apoptosis: inactive; SKKanGAS inh: inactive; UPR XBP1 act: inactive; Mdm2 MdmX PPI: inactive

What do the screens show for `CCOC(=O)c1c(NC(C)=O)sc2c1CCC(C=O)=C2Sc1ccccc1`?
CSC inhib: 88.8; UPR CHOP act: 294.5; Beta apoptosis: inactive; SKKanGAS inh: inactive; UPR XBP1 act: 64.3; Mdm2 MdmX PPI: inactive; CHOP UPR conf: 632.2; UPR XBP1 confirm: inactive

How did COc1cccc(OC)c1C(=O)Nc1ccnn1C do in these assays?
UPR CHOP act: inactive; SKKanGAS inh: inactive; UPR XBP1 act: inactive; Mdm2 MdmX PPI: inactive
